Holding throughout (assay type): functional, cell-based
The subject of assay [1] is SK-N-SH. As to the kind of experiment: Cytotoxicity against human SK-N-SH cells after 72 hrs by MTT assay. A digest of the protocol:
(§1)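 Cells grown in DMEM with 10% FBS at 37 °C, 5% CO2. 2000 cells per well in 96-well plates, allowed to adhere. Compounds were dissolved in DMSO, diluted in medium and added at 0–30 µM, 8 wells per concentration, for 72 h. MTT at 0.5 mg/mL for 4 h, then DMSO solubilization and absorbance at 490 nm. IC50 from concentration plots; at least 2 independent assays.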
A general note: Tetrazolium dyes change colour on reduction, which living cells bring about.

Assay [2] relates to MCF7. As to the kind of experiment: Cytotoxicity against human MCF7 cells after 72 hrs by MTT assay. To be noted: MCF7, 72 h. In outline:
as §1

For assay [3], the system named is HeLa. As to the kind of experiment: Cytotoxicity against human HeLa cells after 72 hrs by MTT assay. In outline:
as §1

Assay [4] deals with SK-N-SH. As to the kind of experiment: Cell cycle arrest in human SK-N-SH cells assessed as G1 phase accumulation.
The test system of assay [5] is MCF7. As to the kind of experiment: Cell cycle arrest in human MCF7 cells assessed as G2 phase accumulation.

Activity calls are given as the source filed them. The calls are words filed in the database; no cut-off is given here.

One may read the IC50 as the concentration at which inhibition is half-maximal.

Regarding `C[C@@H]1CC[C@@]2(OC1)O[C@H]1C[C@H]3[C@@H]4CC=C5C[C@@H](O[C@@H]6O[C@H](CO)[C@@H](O)[C@H](O)[C@H]6NC(=O)CCCCC6CCSS6)CC[C@]5(C)[C@H]4CC[C@]3(C)[C@H]1[C@@H]2C` (stereo partly drawn) [ALPHA LIPOYL], the IC50 in assay [1] came out at 4.8 µM; in assay [2], 6.9 µM; in assay [3], 7.3 µM.
The matching figures for `C[C@@H]1CC[C@@]2(OC1)O[C@H]1C[C@H]3[C@@H]4CC=C5C[C@@H](O[C@H]6O[C@@H](CO)[C@H](O)[C@@H](O)[C@@H]6NC(=O)CCCCC(=O)N[C@H]6[C@H](O[C@H]7CC[C@@]8(C)C(=CC[C@H]9[C@@H]%10C[C@@H]%11O[C@]%12(CC[C@@H](C)CO%12)[C@@H](C)[C@@H]%11[C@@]%10(C)CC[C@@H]98)C7)O[C@H](CO)[C@@H](O)[C@@H]6O)CC[C@]5(C)[C@H]4CC[C@]3(C)[C@H]1[C@@H]2C`: 19.5 µM, 19.2 µM and > 20 µM.
The matching figures for `CC(=O)N[C@@H](C)C(=O)N[C@H]1[C@H](O[C@H]2CC[C@@]3(C)C(=CC[C@H]4[C@@H]5C[C@@H]6O[C@]7(CC[C@@H](C)CO7)[C@@H](C)[C@@H]6[C@@]5(C)CC[C@@H]43)C2)O[C@H](CO)[C@@H](O)[C@@H]1O`: 15.3 µM, 11 µM and 20 µM.
For `C[C@@H]1CC[C@@]2(OC1)O[C@H]1C[C@H]3[C@@H]4CC=C5C[C@@H](O[C@@H]6O[C@H](CO)[C@@H](O)[C@H](O)[C@H]6NC(=O)c6ccccc6)CC[C@]5(C)[C@H]4CC[C@]3(C)[C@H]1[C@@H]2C`, the IC50 in assay [1] was 14.9 µM; in assay [2] it was 19.4 µM; in assay [3], 18 µM. Moreover, the result in assay [4] and in assay [5] was Active.
Turning to `CC(=O)N[C@H]1[C@H](O[C@H]2CC[C@@]3(C)C(=CC[C@H]4[C@@H]5C[C@@H]6O[C@]7(CC[C@@H](C)CO7)[C@@H](C)[C@@H]6[C@@]5(C)CC[C@@H]43)C2)O[C@H](CO)[C@@H](O)[C@@H]1O`, the figures for the IC50 in assay [1], in assay [2] and in assay [3] were 11.6 µM, 18.3 µM and 21.5 µM, respectively.
As for `C[C@@H]1CC[C@@]2(OC1)O[C@H]1C[C@H]3[C@@H]4CC=C5C[C@@H](O[C@@H]6O[C@H](CO)[C@@H](O)[C@H](O)[C@H]6NC(=O)CCC(=O)O)CC[C@]5(C)[C@H]4CC[C@]3(C)[C@H]1[C@@H]2C`, the IC50 came to 14.1 µM in assay [1], 22 µM in assay [2] and 13.9 µM in assay [3].
The matching figures for `C[C@@H]1CC[C@@]2(OC1)O[C@H]1C[C@H]3[C@@H]4CC=C5C[C@@H](O[C@@H]6O[C@H](CO)[C@@H](O)[C@H](O)[C@H]6NC(=O)CCCCC(=O)O)CC[C@]5(C)[C@H]4CC[C@]3(C)[C@H]1[C@@H]2C`: 16.3 µM, 11.3 µM and > 20 µM.

These data come from ChEMBL document CHEMBL1143914, “Synthesis and cytotoxic activity of diosgenyl saponin analogues” (Bioorg Med Chem, 2008).
